Compound activity: PubChem BioAssay, Sanford-Burnham Center for Chemical Genomics
Only some compounds are listed: those with a hit (about 1.1% of all), similar ones and a draw of the others.
Diaph inh CS – counter-screen for diaphorase-based assays: diaphorase inhibitors and chemical oxidizers | diaphorase resazurin-to-resorufin fluorescence, NADH, 16 min; bacterial (C. kluyveri) enzyme, not human | inhibition, % at 20 µM | 190,000 compounds, 0.69% hits;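 active means primary screen inhibition at 20 µM above a set limit, cut at about 50% in these data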;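 further: plate controls were DMSO with full reaction for no effect and wells lacking NADH for full effect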
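controls = No-NADH positive control and DMSO neutral control | system = Clostridium kluyveri diaphorase enzyme | timing = reaction incubation of 16 min at room temperature | signal = resorufin fluorescence 544/590 nm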
G6PDH CS – L. mesenteroides G6PDH inhibition counter-screen. Purified L. mesenteroides G6PDH, diaphorase/resazurin coupled fluorescence, 45 min. inhibition, % at 5 µM. AID 1020. 200,000 compounds, 0.12% hits; in the data active means inhibition above about 50%
PMI act hi M6P – activators of human phosphomannose isomerase at near-saturating mannose 6-phosphate; 190,000 compounds, 0.34% hits; P34949; activation factor at 20 µM; coupled PMI enzyme assay, resazurin fluorescence, 20 min; active compounds read high; 1 = untreated enzyme, 0 = substrate-free blank;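 active means activation factor of 2 or more at 20 µM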
Target sequence (P34949 whole entry, looked up): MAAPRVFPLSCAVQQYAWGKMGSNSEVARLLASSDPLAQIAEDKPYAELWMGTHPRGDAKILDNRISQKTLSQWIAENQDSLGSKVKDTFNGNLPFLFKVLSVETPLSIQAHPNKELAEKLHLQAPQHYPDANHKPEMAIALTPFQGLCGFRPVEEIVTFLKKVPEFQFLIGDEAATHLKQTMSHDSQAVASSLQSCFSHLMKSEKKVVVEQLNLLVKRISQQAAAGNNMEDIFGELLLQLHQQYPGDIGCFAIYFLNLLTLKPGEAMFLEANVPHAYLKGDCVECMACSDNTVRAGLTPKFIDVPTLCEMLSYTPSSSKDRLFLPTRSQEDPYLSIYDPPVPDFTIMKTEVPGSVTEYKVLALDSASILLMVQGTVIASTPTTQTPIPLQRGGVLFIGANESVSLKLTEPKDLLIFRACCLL
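test system = human PMI in coupled enzyme assay | medium = HEPES-buffered pH 7.4 with magnesium and detergent | also added = 1.0 mM mannose-6-phosphate substrate with 0.22 mM NADP+ | compound = 20 µM single dose | times = 20 min incubation at room temperature | measured by = resorufin fluorescence (Ex 544/Em 590 nm) from resazurin via diaphorase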
PMI act – increases human mannose-6-phosphate isomerase activity; purified human PMI, coupled resazurin fluorescence, 20 min; active compounds read high; 1 = vehicle control, 0 substrate-free wells; activation factor at 20 µM; 190,000 compounds, 0.005% hits; P34949; AID 1214;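 active means activation factor of 2 or more at 20 µM, relative to plate controls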
Diaph act CS – diaphorase activation or chemical reduction counter-screen; Diaphorase/resazurin coupled assay, resorufin fluorescence, 16 min; active compounds read high; 1 = vehicle wells, 0 = NADH-free wells; 190,000 compounds, 0.005% hits; activation factor at 20 µM;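 active means diaphorase activity raised at least twofold by the compound at 20 µM; inactive means activation factor below 2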
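test system = bacterial diaphorase enzyme (C. kluyveri) | quantity = enzyme 0.07 U/mL final | reagent = NADH substrate 0.114 mM plus resazurin dye 0.1 mM, final | incubation = 16 min enzyme reaction, ambient temperature | buffer or medium = HEPES pH 7.4 buffer with MgCl2 and Tween 20 | signal = fluorescence of resorufin, 544 nm excitation, 590 nm emission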
Active calls of the source: *; . = not tested or not shown.

SMILES	Diaph inh CS	G6PDH CS	PMI act hi M6P	PMI act	Diaph act CS
C=CCOC(=O)C1=C[C@H](c2ccc(Br)cc2)[C@@H](CCCO)[C@H](OCC)O1	55.3*	9.1	0.9	0.8	0.4
O=Cc1c(C(=O)O)n(CC(=O)O)c2ccccc12	2.5	-5.6	1.1	1.1	1
CCn1ncc([C@@H]2C[C@H]3CN(Cc4cccc(Cl)c4)C(=O)[C@]34CCCN24)c1C	4.6	14.4	1	1	1
CSCSC1=C(C#N)C(c2ccc(Cl)cc2)C(C(C)=O)=C(C)N1 (centres undefined)	10.5	-11.1	2.1*	1.5	0.9
O=C(COc1cccnc1[N+](=O)[O-])N1CCN(C(=O)c2ccco2)CC1	58.9*	12.4	0.9	0.4	0.4
N#Cc1c(-c2cccs2)nc(SCC(=O)c2cccs2)[nH]c1=O	65.2*	-3.2	1	0.9	0.3
Cc1cc(C)cc(NC(=S)Nc2cccc3cnccc23)c1	34.5	35.5	0.4	0.3	0.7
c1ccc(CCc2nc3ccccc3[nH]2)cc1	8.3	16.4	1.1	1	0.9
CC(=O)c1cc2c(cc1NC(=O)c1ccccc1C)OCO2	-5.2	4.2	1.1	1	1.1
O=C(Nc1ccccc1N1CCCC1)c1ccc(Br)o1	-0.5	8.9	2.1*	1.6	1
CC(C)(C)c1ccccc1NC(=S)NC1CCCCC1	17.1	12.2	0.9	1	0.8
Cc1onc(NC(=O)c2ccc(Cl)cc2Cl)c1Br	13.3	5.2	1.1	1.2	0.9
C(=N\Nc1ccccn1)/c1ccc2c(c1)OCCO2	8.2	6.1	0.9	0.9	0.9
CC(Cl)C(=O)c1ccc2c(c1)CCN2C(=O)C1CC1 (centres undefined)	61.6*	6.0	1.3	1.3	0.4
CN1CCC(N(C)C(=O)CCc2nc3ccccc3n2-c2ccccc2)CC1	73.8*	2.8	0.8	1	0.3
CCOCCCNC(=S)NCCCNc1nc2c(C)c(C)ccc2cc1C#N	21.8	19.1	2.1*	1.6	0.8
Cc1ccc(CN2CCN(C(=O)C3CCCO3)CC2)cc1 (centres undefined)	1.3	-2.6	1	1	1
CCOC(=O)c1cc2c(=O)n3ccccc3nc2n(CCCOC)c1=NC(=O)c1cccnc1	3.8	0.2	2*	1.7	1
N#CCCn1cc(/C=C2\NC(=S)N(c3ccccc3)C2=O)c(-c2ccc(F)cc2)n1	84.9*	16.2	0.9	0.9	0.2
CN1CCOC(=O)/C1=N/Nc1cc(Cl)ccc1Cl	7.8	-0.7	1	1.2	0.9
CCO[C@H]1OC(C(N)=O)=C[C@@H](c2ccc(Br)cc2)[C@@H]1CCCO	17.6	11.0	0.9	0.9	0.8
CCCNS(=O)(=O)c1ccc(CCC(=O)N2CCN(c3ccc(F)cc3)CC2)cc1	2.8	-3.6	1.1	1	1
CCOCCCNC(=S)N1CCCN(c2nc3c(C)c(C)ccc3cc2C#N)CC1	.	7.4	.	.	.
O=C(O)c1cc(-c2ccccc2)on1	2.2	-3.6	1.1	1.1	1
O=C(Oc1cccc2cccnc12)c1cccc([N+](=O)[O-])c1	33.7	59.2*	0.6	0.8	0.7
SMILES	Diaph inh CS	G6PDH CS	PMI act hi M6P	PMI act	Diaph act CS
CS(=O)(=O)N(CC(=O)NCc1ccncc1)C1CCCCC1	-20.6	9.5	1.1	1	1.2
CCCCCCCCCCCCCCCCn1cc[n+](C)c1	-224.9	0.8	1.1	1.1	3.2*
CC(c1nnc(SCC(=O)Nc2cccnc2Cl)n1Cc1ccccc1)N(C)C (centres undefined)	-3.6	5.4	1.1	1	1
COc1ccc2[nH]c3c(=O)n(Cc4ccc(C(=O)N5CCCC5)cc4)c(=S)[nH]c3c2c1	31.6	-1.4	0.9	1	0.7
COc1ccc(CCNC(=O)COC(=O)COc2ccc(C#N)cc2)cc1	-1.4	5.8	1.2	1.2	1
CCOC(=O)c1c(C)[nH]c(C2=NNC(=NC3CC3)SC2)c1C	8.0	4.6	0.8	0.8	0.9
Cc1ccc(C(=O)Nc2ccccc2C(=O)N2CCOCC2)cc1[N+](=O)[O-]	7.2	-5.6	1	0.9	0.9
c1ccc(Nc2cccc(Nc3ccccc3)n2)cc1	54.9*	19.7	0.6	0.4	0.5
Oc1ccc(N=Cc2ccc(OCc3ccccc3)cc2)cc1	52.7*	39.4	0.4	0.6	0.5
CCC(=O)NC(c1ccc(OC)c(OC)c1)c1cc(Cl)c2cccnc2c1O (centres undefined)	24.7	14.4	0.6	0.9	0.8
COCCNC(=O)NC12CC3(C)CC(C)(CC(C)(C3)C1)C2	5.2	4.1	1	1	0.9
CNCc1ccccc1Sc1cc(O)ccc1O	32.2	58.0*	0.6	0.8	0.7
CC(C)c1ccc(-c2nc(N3CCCCC3)[nH]c(=O)c2C#N)cc1	13.2	9.0	0.8	1	0.9
C=CCSc1nnc2c(n1)OC(C)=Nc1ccc(Br)cc1-2	23.0	14.7	1	1.1	0.8
CC(C)c1nc2sc3c(NCc4ccco4)ncnc3c2c2c1COC(C)(C)C2	103.7*	12.8	0.9	0.9	0
FC(F)(F)c1ccc(C2Nc3cccc4cccc(c34)N2)cc1	14.4	6.2	0.8	1.3	0.9
CC(C)N1CC=C2C(C#N)=C(N)C(C#N)(C#N)[C@H](c3ccoc3)[C@H]2C1	61.8*	14.6	0.4	0.6	0.4
Cc1nnnn1CC(=O)Nc1ccccc1[N+](=O)[O-]	-5.6	11.1	1	0.9	1.1
CCc1nnc(NCC(=O)N2CCc3ccccc32)s1	8.4	7.1	2.2*	1.1	0.9
Nc1cc(Cl)ccc1N1CCCCC1	19.7	10.6	0.8	0.9	0.8
CC(C)(C)NC(=O)CN(Cc1ccc(F)cc1)C(=O)Cn1nnc(-c2ccc(F)cc2)n1	22.9	19.8	1	1	0.8
CCN1CCCC1CNS(=O)(=O)c1ccc(Cl)c(C(F)(F)F)c1 (centres undefined)	7.3	6.7	1	1.1	0.9
N#C/C(=N\Nc1ccc(S(=O)(=O)N2CCc3ccccc32)cc1)C(N)=S	56.5*	-3.3	0.8	0.7	0.4
O=C(O)c1cccc(Cn2c(Cl)c(/C=N/Nc3ccccc3)sc2=O)c1	19.6	5.4	2.5*	1.6	0.8
N#Cc1c2ccc(O)cc2n2ccccc12	40.1	34.8	0.4	0.7	0.6
O=C(CC(C(=O)O)c1c[nH]c2ccccc12)c1ccccc1 (centres undefined)	77.9*	6.4	1	0.9	0.2
O=C1N(CN2CCN(Cc3ccccc3)CC2)c2ccccc2C12OCCCO2	16.1	4.7	0.9	0.9	0.8
O=C1CCN(C(=O)Nc2ccccc2Cl)N1	-1.4	5.8	2.2*	1.4	1
